According to ChEMBL document CHEMBL1140701, “Synthesis, conformational analysis, and biological evaluation of 1-hexylindolactam-V10 as a selective activator for novel protein kinase C isozymes” (J Med Chem, 2008):
Active and inactive are the calls of the source. The calls are words filed in the database; no cut-off is given here.

Key:
[1] = target: T1, Protein kinase C alpha type (Homo sapiens, UniProt P17252); assay: Displacement of [3H]PDBu from PKCalpha C1B domain
Outline: (§1)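 [3H]PDBu (20 nM, 16.3 Ci/mmol) competition binding with synthetic PKC C1 peptides (10–40 nM) in 50 mM Tris-maleate pH 7.4 at 4 °C, with 50 µg/mL phosphatidylserine, 3 mg/mL bovine γ-globulin and varied inhibitor concentrations. IC50 is the concentration giving 50% inhibition of specific binding. Ki derived by the Sharkey–Blumberg method. SD from at least two separate experiments.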

[2] = target: Protein kinase C delta type (Homo sapiens, UniProt Q05655); assay: Displacement of [3H]PDBu from PKCdelta C1B domain; outline: as §1
Sequence of Protein kinase C delta type (Q05655 whole entry, the tested form may be a part): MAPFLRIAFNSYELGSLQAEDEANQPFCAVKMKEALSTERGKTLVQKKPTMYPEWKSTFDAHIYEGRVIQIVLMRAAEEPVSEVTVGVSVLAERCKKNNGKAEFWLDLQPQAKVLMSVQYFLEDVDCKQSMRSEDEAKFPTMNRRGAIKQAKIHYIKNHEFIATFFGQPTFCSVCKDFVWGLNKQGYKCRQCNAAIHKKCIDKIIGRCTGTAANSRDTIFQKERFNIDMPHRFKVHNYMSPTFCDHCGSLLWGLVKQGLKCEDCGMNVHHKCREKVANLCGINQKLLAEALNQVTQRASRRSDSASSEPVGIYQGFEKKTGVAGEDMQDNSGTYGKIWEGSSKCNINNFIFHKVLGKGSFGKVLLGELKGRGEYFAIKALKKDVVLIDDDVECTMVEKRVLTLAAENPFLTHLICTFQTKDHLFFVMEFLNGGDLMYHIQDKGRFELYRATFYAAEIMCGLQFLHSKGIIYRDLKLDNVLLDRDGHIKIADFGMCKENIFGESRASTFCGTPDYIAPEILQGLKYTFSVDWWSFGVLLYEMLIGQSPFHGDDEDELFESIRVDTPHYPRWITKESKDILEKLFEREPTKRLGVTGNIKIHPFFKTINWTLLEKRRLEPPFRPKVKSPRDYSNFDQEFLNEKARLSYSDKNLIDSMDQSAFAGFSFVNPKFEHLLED

[3] = target: T2, Protein kinase C gamma type (Homo sapiens, UniProt P05129); assay: Displacement of [3H]PDBu from PKCgamma C1B domain; outline: as §1
[4] = target: Protein kinase C eta type (Homo sapiens, UniProt P24723); assay: Displacement of [3H]PDBu from PKCeta C1B domain
Sequence of Protein kinase C eta type (P24723 whole entry, the tested form may be a part): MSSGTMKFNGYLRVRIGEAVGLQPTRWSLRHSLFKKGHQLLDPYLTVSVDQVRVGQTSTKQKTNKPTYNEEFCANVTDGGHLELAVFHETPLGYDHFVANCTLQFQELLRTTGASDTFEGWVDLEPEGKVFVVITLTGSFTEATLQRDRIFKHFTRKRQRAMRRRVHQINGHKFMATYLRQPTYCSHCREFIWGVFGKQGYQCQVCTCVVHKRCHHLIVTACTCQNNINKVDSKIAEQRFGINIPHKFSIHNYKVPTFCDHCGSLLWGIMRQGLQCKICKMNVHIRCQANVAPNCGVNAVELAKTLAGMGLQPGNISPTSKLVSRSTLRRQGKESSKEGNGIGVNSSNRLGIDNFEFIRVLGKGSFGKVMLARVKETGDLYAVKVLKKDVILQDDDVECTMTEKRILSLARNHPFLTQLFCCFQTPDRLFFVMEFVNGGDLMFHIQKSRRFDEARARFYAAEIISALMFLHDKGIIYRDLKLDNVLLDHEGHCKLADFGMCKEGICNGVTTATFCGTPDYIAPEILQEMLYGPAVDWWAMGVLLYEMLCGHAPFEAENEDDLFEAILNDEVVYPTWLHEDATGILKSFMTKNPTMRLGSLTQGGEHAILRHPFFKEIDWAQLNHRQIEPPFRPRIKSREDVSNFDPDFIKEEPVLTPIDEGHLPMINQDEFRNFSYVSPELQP
Outline: (§2)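 Synthetic PKC C1 peptides (10–40 nM; about 3 nM properly folded, estimated from earlier Scatchard Bmax) were incubated with 20 nM [3H]PDBu (16.3 Ci/mmol) in 50 mM Tris-maleate (pH 7.4 at 4 °C). The mix also held 50 µg/mL 1,2-dioleoyl-sn-glycero-3-phospho-L-serine, 3 mg/mL bovine γ-globulin and varied inhibitor. IC50 came from probit analysis and Ki from the Sharkey–Blumberg method.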

[5] = target: Protein kinase C theta type (Homo sapiens, UniProt Q04759); assay: Displacement of [3H]PDBu from PKCtheta C1B domain; outline: as §2
Sequence of Protein kinase C theta type (Q04759 whole entry, the tested form may be a part): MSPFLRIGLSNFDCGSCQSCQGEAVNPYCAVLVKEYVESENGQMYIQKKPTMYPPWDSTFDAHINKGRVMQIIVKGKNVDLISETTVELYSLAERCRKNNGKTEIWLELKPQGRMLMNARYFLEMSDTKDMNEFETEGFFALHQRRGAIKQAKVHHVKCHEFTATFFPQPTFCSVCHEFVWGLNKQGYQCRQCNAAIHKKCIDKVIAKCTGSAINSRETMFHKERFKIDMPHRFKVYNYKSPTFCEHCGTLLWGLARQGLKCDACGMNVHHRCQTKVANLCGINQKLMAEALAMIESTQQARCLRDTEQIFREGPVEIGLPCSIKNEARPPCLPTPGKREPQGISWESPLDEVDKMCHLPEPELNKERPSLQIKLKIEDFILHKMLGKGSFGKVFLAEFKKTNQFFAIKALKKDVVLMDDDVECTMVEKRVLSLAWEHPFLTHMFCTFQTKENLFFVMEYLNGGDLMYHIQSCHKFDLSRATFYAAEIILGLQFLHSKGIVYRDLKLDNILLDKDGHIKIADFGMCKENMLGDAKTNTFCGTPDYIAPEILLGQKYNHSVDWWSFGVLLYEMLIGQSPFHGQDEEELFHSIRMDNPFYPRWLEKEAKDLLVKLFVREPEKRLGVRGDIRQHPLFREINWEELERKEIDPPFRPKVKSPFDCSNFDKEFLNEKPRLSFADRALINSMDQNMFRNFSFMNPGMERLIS

[6] = Displacement of [3H]PDBu from PKCdelta C1B P11dfP mutant; outline: as §1
[7] = Displacement of [3H]PDBu from PKCgamma C1A P11dfP mutant; outline: as §1
[8] = target: T3, Protein kinase C beta type (Homo sapiens, UniProt P05771); assay: Displacement of [3H]PDBu from PKCbeta C1A domain; outline: as §1
Target sequence in this assay (P05771 whole entry, the tested form may be a part): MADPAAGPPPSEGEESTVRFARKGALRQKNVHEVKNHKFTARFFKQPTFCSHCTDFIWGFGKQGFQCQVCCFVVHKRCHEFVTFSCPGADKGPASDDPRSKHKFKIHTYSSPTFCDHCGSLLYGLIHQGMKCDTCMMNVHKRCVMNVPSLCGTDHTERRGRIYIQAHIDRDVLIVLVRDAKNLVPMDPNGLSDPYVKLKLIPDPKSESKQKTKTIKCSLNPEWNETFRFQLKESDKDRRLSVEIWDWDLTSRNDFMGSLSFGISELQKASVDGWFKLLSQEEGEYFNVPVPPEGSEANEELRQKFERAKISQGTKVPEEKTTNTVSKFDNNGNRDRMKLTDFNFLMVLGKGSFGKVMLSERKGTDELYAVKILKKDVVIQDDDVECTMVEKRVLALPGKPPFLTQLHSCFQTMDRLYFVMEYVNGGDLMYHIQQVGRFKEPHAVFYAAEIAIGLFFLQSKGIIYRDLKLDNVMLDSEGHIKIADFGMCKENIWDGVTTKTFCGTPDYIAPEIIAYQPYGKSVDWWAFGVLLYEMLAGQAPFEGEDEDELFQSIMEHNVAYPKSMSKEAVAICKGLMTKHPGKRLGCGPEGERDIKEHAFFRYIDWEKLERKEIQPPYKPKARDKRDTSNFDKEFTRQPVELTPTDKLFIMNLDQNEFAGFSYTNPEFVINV

[9] = target: T4, Protein kinase C epsilon type (Homo sapiens, UniProt Q02156); assay: Displacement of [3H]PDBu from PKCepsilon C1B domain; outline: as §2
T4 sequence (Q02156 whole entry): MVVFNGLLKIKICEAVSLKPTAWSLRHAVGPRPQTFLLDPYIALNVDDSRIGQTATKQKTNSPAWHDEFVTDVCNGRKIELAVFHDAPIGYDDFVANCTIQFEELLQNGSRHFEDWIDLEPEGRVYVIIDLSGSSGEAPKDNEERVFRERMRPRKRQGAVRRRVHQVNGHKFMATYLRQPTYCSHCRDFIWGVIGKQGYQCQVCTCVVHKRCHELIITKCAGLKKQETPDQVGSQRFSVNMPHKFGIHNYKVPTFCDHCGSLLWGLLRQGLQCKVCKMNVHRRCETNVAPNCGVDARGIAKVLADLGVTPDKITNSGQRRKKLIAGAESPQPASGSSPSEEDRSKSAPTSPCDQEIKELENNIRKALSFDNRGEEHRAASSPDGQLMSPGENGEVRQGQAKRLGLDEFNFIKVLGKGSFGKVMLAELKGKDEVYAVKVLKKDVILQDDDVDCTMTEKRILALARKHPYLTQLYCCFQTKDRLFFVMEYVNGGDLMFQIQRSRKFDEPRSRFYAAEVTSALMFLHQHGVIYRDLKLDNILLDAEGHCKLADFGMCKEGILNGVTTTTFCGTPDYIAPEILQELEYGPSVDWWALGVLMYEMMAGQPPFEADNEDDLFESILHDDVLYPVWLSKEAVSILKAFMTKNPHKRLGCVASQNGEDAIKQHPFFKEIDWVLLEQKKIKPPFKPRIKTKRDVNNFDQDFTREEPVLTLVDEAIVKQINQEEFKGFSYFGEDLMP

[10] = Selectivity ratio of PKCdelta C1B domain over PKCdelta C1B P11dfP mutant
[11] = target: T1, Protein kinase C alpha type; assay: Displacement of [3H]PDBu from PKCalpha C1A domain; outline: as §1
[12] = target: T3, Protein kinase C beta type; assay: Displacement of [3H]PDBu from PKCbeta C1B domain; outline: as §1
Target sequence in this assay (P05771 whole entry, the tested form may be a part): as the sequence (P05771 whole entry, the tested form may be a part) above

[13] = target: T2, Protein kinase C gamma type; assay: Displacement of [3H]PDBu from PKCgamma C1A domain; outline: as §1
[14] = Selectivity ratio of PKCgamma C1A domain over PKCgamma C1A P11dfP mutant
[15] = target: T3, Protein kinase C beta type; assay: Displacement of [3H]PDBu from PKCbeta C1A domain at 10 uM
Outline: (§3)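 Competition for specific [3H]PDBu (20 nM, 16.3 Ci/mmol) binding to C1 peptide (10–40 nM) was tested with a single 10 µM competitor. The buffer was 50 mM Tris-maleate (pH 7.4 at 4 °C) with 50 µg/mL dioleoylphosphatidylserine and 3 mg/mL bovine γ-globulin.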
Target sequence in this assay (P05771 2-671 limits assumed): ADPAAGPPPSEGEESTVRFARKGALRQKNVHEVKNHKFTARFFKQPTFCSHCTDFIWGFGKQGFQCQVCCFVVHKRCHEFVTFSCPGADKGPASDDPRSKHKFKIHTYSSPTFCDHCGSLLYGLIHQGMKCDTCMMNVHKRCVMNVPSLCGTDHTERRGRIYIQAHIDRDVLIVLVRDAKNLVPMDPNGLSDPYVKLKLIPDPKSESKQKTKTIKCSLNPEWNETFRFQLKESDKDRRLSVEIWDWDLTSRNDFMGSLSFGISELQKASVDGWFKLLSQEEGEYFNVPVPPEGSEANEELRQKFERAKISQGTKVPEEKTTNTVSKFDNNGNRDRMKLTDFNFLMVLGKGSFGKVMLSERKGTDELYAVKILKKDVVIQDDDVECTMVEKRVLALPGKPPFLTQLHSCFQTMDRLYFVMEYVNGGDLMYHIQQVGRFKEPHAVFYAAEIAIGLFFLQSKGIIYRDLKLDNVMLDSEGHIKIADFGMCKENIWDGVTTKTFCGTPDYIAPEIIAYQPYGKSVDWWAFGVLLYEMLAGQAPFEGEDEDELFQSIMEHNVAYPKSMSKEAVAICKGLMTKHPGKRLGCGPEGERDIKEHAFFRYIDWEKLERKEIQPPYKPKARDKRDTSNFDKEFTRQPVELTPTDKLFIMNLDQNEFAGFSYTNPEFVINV

[16] = target: T3, Protein kinase C beta type; assay: Displacement of [3H]PDBu from PKCbeta C1B domain at 10 uM; outline: as §3
Target sequence in this assay (P05771 2-671 limits assumed): as above

Compound | Ki [1] [nM] | Ki [2] [nM] | Ki [3] [nM] | Ki [4] [nM] | Ki [5] [nM] | Ki [6] [nM] | Ki [7] [nM] | Ki [8] [nM] | Ki [9] [nM] | Ratio Ki [10] | Ki [11] [nM] | Ki [12] [nM] | Ki [13] [nM] | Ratio Ki [14] | Activity [15] | Activity [16]
CCCCCCn1cc2c3c(cccc31)N(C)[C@@H](C(C)C)C(=O)N[C@H](CO)C2 | 43 | 0.46 | 39 | 0.34 | 1.4 | 3.7 | 71 | 9.8 | 0.47 | 8 | 5.8 | 11 | 15 | 4.7 |  | 
CC(C)[C@H]1C(=O)N[C@H](CO)Cc2c[nH]c3cccc(c23)N1C [INDOLACTUM] |  | 11 | 59 |  |  | 130 | 690 | 19 |  | 11.8 | 21 |  | 89 | 7.8 |  | 
CCCCCCn1c(Br)c2c3c(cccc31)N(C)[C@@H](C(C)C)C(=O)N[C@H](CO)CC2 |  |  |  |  |  |  |  |  |  |  |  |  |  |  | inactive | inactive
CCCCCCn1cc2c3c(cccc31)N(C)[C@@H](C(C)C)C(=O)N[C@H](CO)CC2 | > 10000 | 15 | 420 | 25 | 12 | 120 | 14000 | 9200 | 29 | 8 | 6700 | 440 | 11000 | 1.3 |  | 
CCCCCCn1cc2c3c(c(Cl)ccc31)N(C)[C@@H](C(C)C)C(=O)N[C@H](CO)CC2 |  |  |  |  |  |  |  |  |  |  |  |  |  |  | inactive | inactive
CC(C)[C@H]1C(=O)N[C@H](CO)Cc2ccccc2N1C |  | 410 |  |  |  | 436 | 2500 |  |  | 1.1 |  |  | 3100 | 0.8 |  | 
